# In PubChem BioAssay:
# Unmarked numbers belong to inactive results. Active and inactive are the calls of the source.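 Rule for the calls: active = growth inhibition above a set limit, 3 SD over mean compound inhibition, in both replicates (cut at about 43% in these data); inconclusive = above the limit in only one replicate; inactive = at or below the limit in both replicates.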
# Assay: Restrictive medium S. cerevisiae growth inhibition, OD615, pilot screen of yeast lifespan reduction project, restrictive growth control (AID 706);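 note: modified DeaD lifespan yeast strain shifted to restrictive glucose medium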
# Settings: OD615, 48 h, at 10 µM, active compounds read high
# In short: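 System: Engineered S. cerevisiae DeaD strain | Buffer or medium: Glucose-based CSMM-D restrictive medium | Schedule: 4 h pre-incubation, 48 h exposure at 30 °C | Technique: Optical density at 615 nm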
row,Structure (SMILES),growth inhibition
1,CCOC(=O)c1cc(NC(=O)SCC(=O)O)c(C)nc1C,0.73%
2,Clc1c(CSc2nc3ccccc3o2)nc2sccn12,-9.04%
3,O=C(CCn1[nH]c(=O)c2ccccc2c1=O)NCCO,-13.6%
4,CC12CCC(C(=O)N3CCN(C(=O)C45CCC(C)(C(=O)O4)C5(C)C)CC3)(OC1=O)C2(C)C,-7.99%
5,COc1cccc(C2C(C(=O)c3cccs3)=C(O)C(=O)N2CCCn2ccnc2)c1OC (stereo not given),1.34%
6,Cc1ccc(S(=O)(=O)N(CC(=O)N2CCC(C(N)=O)CC2)Cc2ccc(F)cc2)cc1,2.36%
7,COc1ccc(N2CCN(C(=O)CSc3ccccc3)CC2)cc1,11.6%
8,COc1ccccc1N1CCN(C(=O)C2CCN(S(=O)(=O)c3ccc(F)cc3)CC2)CC1,-1.89%
9,COCCN1C=C(C(=O)OC)C(c2cc3c(cc2Br)OCO3)C(C(=O)OC)=C1,-14.6%
10,CC1=C(C(N)=O)C(c2ccccn2)n2nc(SCc3ccccc3)nc2N1 (stereo not given),3.69%
11,O=C(/C=C/N1CCOCC1)c1ccc(-c2ccccc2)cc1,100% (active)
12,CCOc1ccc(NS(=O)(=O)c2cc(Cl)ccc2OC)cc1,-13.3%
13,COc1ccc(NC(=O)CC2CCCCC2)cc1OC,-10.4%
14,Cc1oc(-c2cccc(Cl)c2)nc1CN1CCC(C(=O)N2CCN(c3ccccc3F)CC2)CC1,1.06%
15,O=C(Nc1ccc2c(c1)OCCO2)C1CCN(C(=O)c2ccc(F)cc2)CC1,-4.03%
16,CCOC(=O)Nc1c(O)ccc2oc(C)c(-c3ccccc3)c12,-6.34%
17,O=C(CCNS(=O)(=O)c1cccs1)Nc1ccccc1F,-12.8%
18,CCOC(=O)N1CCN(C(=O)CN(C2CCCCC2)S(=O)(=O)c2ccc(F)cc2)CC1,-5.59%
19,O=C(COc1ccc(F)cc1)Nc1ccc(-n2cnnn2)cc1,2.31%
20,O=C(Cn1c(=O)sc2ccccc21)NCCOc1ccccc1F,11.1%

row,Structure (SMILES),growth inhibition
1,O=C(c1ccco1)c1nnn(Cc2ccccc2)c1-c1ccccc1,-8.41%
2,O=C(Nc1ncc(Cc2ccccc2)s1)C1CCCO1 (stereo not given),3.14%
3,CC1=C(C(=O)OC2CCCCCC2)C(c2ccc(C)o2)C2=C(CCCC2=O)N1 (stereo not given),-22.5%
4,CC12CN3CCN(CC(C3)C1(O)CN1CCCCC1)C2 (stereo not given),-6.28%
5,CCn1c(C(C#N)/C(=N\S(=O)(=O)c2cccs2)c2ccccc2)nc2ccccc21 (stereo not given),-15%
6,CCOC(=O)N1CCN(C(=O)c2cnn(-c3ccccc3)c2NC(=O)c2ccccc2F)CC1,-2.95%
7,O=C(CCC(=O)OCC(=O)c1ccccc1)NC1CCCCC1,-5.45%
8,O=C(Nc1nc2c(s1)CCCC2)C1COc2ccccc2O1 (stereo not given),-7.76%
9,CCN(CC)S(=O)(=O)c1ccc2c(c1)nc(SCn1nnc3ccccc3c1=O)n2CC,-5.42%
10,Cc1ccc(N2C(=O)c3oc4ccccc4c(=O)c3C2c2cccc(O)c2)nc1 (stereo not given),-3.53%
11,COc1cc(C(=O)NCCc2ccc3c(c2)OCCO3)ccc1OCC(=O)N1CCOCC1,-16%
12,O=C(CN1CCN(Cc2ccccc2)CC1)NCC1COc2ccccc2O1 (stereo not given),-5.58%
13,Cc1nonc1NC(=O)c1ccccc1Br,-8.82%
14,Cc1cc(NC(=O)CSc2nc3c(c(-c4cccnc4)c2C#N)CCC3)no1,1.02%
15,Cc1onc(-c2ccccc2)c1C(=O)NCc1cccnc1,-11.6%
16,OC(CNCCc1ccccc1)c1ccccc1 (stereo not given),-6.08%
17,Cc1ccc(C)n1-c1ccc(N2CCOCC2)cc1,-9.78%
18,C#CCOC(=O)C1C2C=CC(C2)C1C(=O)O (stereo not given),-1.21%
19,Cc1ccc(C(=O)Nc2c(C(=O)N3CCOCC3)cnn2-c2ccccc2)cc1,-9.73%
20,Clc1cccc(-c2nnc(-c3ccccc3)o2)c1,3.85%
